Assay outcomes: PubChem BioAssay, several laboratories
An excerpt weighted towards active compounds, which were near 1.5% of everything screened.
ABCG2 inh: ABCG2 efflux pump inhibitors, primary screen, multiplex with ABCB1, IgMXP3 cells, flow cytometry; hit rate 0.1% among 190,000; Broad substrate specificity ATP-binding cassette transporter ABCG2 (Homo sapiens), Q9UNQ0; JC-1 efflux; AID 1325, 2008; inhibition, % at 6.6 µM;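 active = inhibition above 80%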;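 note: 0% = DMSO and 100% = nicardipine control wells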
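Test system: ABCG2 IgMXP3 and barcoded ABCB1 CCRF-Adr cell mix; Schedule: cells with compound and JC-1, 10 min at 25 °C, rotating, no wash; Technique: flow cytometry of retained JC-1 fluorescence; Measure: % inhibition of efflux relative to nicardipine and DMSO; Controls: nicardipine high and DMSO low controls.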
PGE2 EP2 inh: human EP2 receptor antagonists, primary screen, TR-FRET cAMP, C6 glioma cells; C6 glioma cells expressing human EP2; cells stimulated with saturating PGE2; inhibition, % at 25 µM; hit rate 0.52% among 260,000; AID 1422, 2008;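 active = percent inhibition above 40 after rounding to a whole number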;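 note: rat C6 glioma host cells with rolipram phosphodiesterase inhibitor present; the protocol text gives 20 µM as final concentration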
Target sequence (P43116 whole entry, looked up): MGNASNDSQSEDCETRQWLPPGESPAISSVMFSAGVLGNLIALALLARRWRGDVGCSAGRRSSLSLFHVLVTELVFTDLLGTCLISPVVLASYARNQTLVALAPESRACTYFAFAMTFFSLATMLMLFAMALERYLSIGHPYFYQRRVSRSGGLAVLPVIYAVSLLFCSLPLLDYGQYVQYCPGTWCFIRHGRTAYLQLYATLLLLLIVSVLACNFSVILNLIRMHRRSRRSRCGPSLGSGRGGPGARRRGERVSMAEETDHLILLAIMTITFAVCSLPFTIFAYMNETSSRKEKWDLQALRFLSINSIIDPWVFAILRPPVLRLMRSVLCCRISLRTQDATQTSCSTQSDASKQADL
RBBP9 inhibitor: human RBBP9 inhibitors, primary screen, biochemical, fluorescence polarization, FP-Rh probe, HTS; Serine hydrolase RBBP9 (Homo sapiens), O75884; recombinant RBBP9; inhibition, % at 7.94 µM; hit rate 0.2% among 220,000;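 active = inhibition above the campaign mean of all tested compounds plus 3 SD, cut at about 14% in these data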;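 note: plate controls were DMSO wells with RBBP9 for no effect and wells lacking RBBP9 protein for full effect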
Target sequence (O75884 whole entry, looked up): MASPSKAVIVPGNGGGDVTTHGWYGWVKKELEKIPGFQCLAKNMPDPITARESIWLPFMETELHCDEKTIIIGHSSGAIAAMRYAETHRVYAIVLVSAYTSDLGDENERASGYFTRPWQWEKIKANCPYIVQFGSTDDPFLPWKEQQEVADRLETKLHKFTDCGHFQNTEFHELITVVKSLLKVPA
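system = RBBP9 protein | input = RBBP9 at 2.5 µM in dispensed solution, before mixing | measured by = fluorescence polarization (mP), excitation 525 nm, emission 598 nm | incubation = enzyme-compound preincubation 30 min, then probe labeling 45 min, 25 °C | buffer or medium = Tris-NaCl-Pluronic buffer, pH 8.0 | compound = single dose 7.94 µM | also added = FP-Rh probe, 375 nM dispensing solution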
ABCB1 inh: ABCB1 efflux pump inhibitors, primary screen, cell-based, multiplex, flow cytometry, ABCG2 counter-screen; ATP-dependent translocase ABCB1 (Homo sapiens), P08183; CCRF-Adr cells, JC-1 efflux; inhibition, % at 6.6 µM; hit rate 0.067% among 190,000; in the data active = inhibition above about 40%;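 note: 0% = vehicle and 100% = reference inhibitor; higher value means more JC-1 retained so stronger ABCB1 efflux block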
EP2 modulator: EP2 receptor modulators, cAMP readout, primary screen, cell-based, HTRF cAMP, PGE2 stimulation. Prostaglandin E2 receptor EP2 subtype (Homo sapiens), P43116. EP2-expressing cells, cAMP HTRF FRET, PGE2 co-stimulation. induction, % at 25 µM. hit rate 0.83% among 260,000;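 active = compounds whose cAMP rise, as percent of the full-agonist control response, exceeds 60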;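 note: rat C6 glioma line stably carrying human EP2 under a CMV promoter; the protocol text gives 20 µM as final concentration; 100% = response of wells given 1 µM PGE2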
ABCB1 confirm: ABCB1 efflux pump inhibitors, confirmation, cell-based, single point, ABCG2 counter-screen; shares compounds with ABCG2 inh; CCRF-Adr cells, JC-1 efflux, flow cytometry; inhibition, % at 6.6 µM; hit rate 7% among 270;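 active = inhibition of pump activity above 50%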;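 note: 0% = DMSO and 100% = nicardipine full pump inhibition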
ABCG2 single pt: ABCG2 efflux pump inhibitors, confirmation, single point, IgMXP3 cells, ABCB1 counter-screen paired | shares compounds with ABCG2 inh | JC-1 efflux, flow cytometry | inhibition, % at 6.6 µM | hit rate 6% among 270 | AID 1453, 2008;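 active = inhibition above 50%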;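 note: 0% = DMSO wells and 100% = nicardipine pump inhibitor wells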
IgMXP3 autofluor: compound autofluorescence in ABCG2-expressing IgMXP3 cells, confirmation, artefact control for ABC transporter inhibitor project, cell-based, 488/530 nm, flow cytometry | hit rate 30% among 270 | AID 1480, 2009 | shares compounds with ABCG2 inh | fluorescence at 6.6 µM | compound autofluorescence 488/530 nm; active compounds read high;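 active = fluorescence in ABCG2-expressing cells above the plate's control-well mean plus 3 SD, cut at about 15 in these data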;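 note: median cell fluorescence with compound minus that of DMSO-treated control cells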
CCRF autofluor: compound autofluorescence in ABCB1-expressing CCRF-Adr cells, confirmation, artefact control for ABC transporter inhibitor project, cell-based, 488/530 nm, flow cytometry; hit rate 30% among 270; fluorescence at 6.6 µM; shares compounds with ABCG2 inh; AID 1483, 2009; compound autofluorescence 488/530 nm; active compounds read high;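 active = fluorescence beyond the plate control mean plus 3 SD, with a fluorescence-to-maximum score over 2, cut at about 25 in these data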
* marks the source's active call; other numbers are inactive results.

Cc1cc(-c2cnc(C)nc2C2CCN(CC(=O)Nc3ccc4c(c3)OCO4)CC2)on1 was read as EP2 modulator -5.
Screening O=C(NCc1ccco1)c1ccc(-c2ccc(Cl)cc2)o1 returned ABCG2 inh 4, PGE2 EP2 inh 8, RBBP9 inhibitor -9, ABCB1 inh 0 and EP2 modulator -49.
COCCNc1nc2c(c(=O)[nH]c(=O)n2C)n1Cc1ccccc1C was read as PGE2 EP2 inh 4 and EP2 modulator 0.
Screening CCOC(=O)C1CCN(c2ncnc3c2[nH]c2cccc(OC)c23)CC1 returned ABCG2 inh 4, PGE2 EP2 inh 2, RBBP9 inhibitor -7, ABCB1 inh 1 and EP2 modulator -32.
For CCOC(=O)c1cccc(NC(=O)c2cnc3ccccc3n2)c1 the results were ABCG2 inh 91*, PGE2 EP2 inh 9, RBBP9 inhibitor -9, ABCB1 inh 3, EP2 modulator 1, ABCB1 confirm 2, ABCG2 single pt 68*, IgMXP3 autofluor -0.59 and CCRF autofluor -4.4.
For CCOC(=O)c1c(C)oc2c1c(CN1CCN(C(=O)OCC)CC1)c(O)c1ccccc12 the results were ABCG2 inh -4, PGE2 EP2 inh 10, RBBP9 inhibitor 0, ABCB1 inh -1 and EP2 modulator 36.
Screening COC(=O)c1cc(NC(=O)c2cccc(Cl)c2)c(=O)oc1/C=C/Nc1cc(C)cc(C)c1 returned ABCG2 inh 135*, PGE2 EP2 inh 10, RBBP9 inhibitor -5, ABCB1 inh 138*, EP2 modulator -36, ABCB1 confirm 0, ABCG2 single pt -183, IgMXP3 autofluor 503* and CCRF autofluor 612*.
COCCn1c(SCc2csc(-c3ccccc3)n2)nc2ccccc21 was read as ABCG2 inh 80, PGE2 EP2 inh 2, RBBP9 inhibitor -13, ABCB1 inh 3, EP2 modulator -22, ABCB1 confirm -13, ABCG2 single pt 5, IgMXP3 autofluor 15* and CCRF autofluor 72*.
Screening COc1ccc(N(CC(=O)N2CCN(C)CC2)S(=O)(=O)c2ccc(F)cc2)cc1 returned PGE2 EP2 inh 10 and EP2 modulator -16.
`CCOC(=O)COc1cccc2c(=O)n(CC(=O)NCc3ccccc3)ccc12` gave PGE2 EP2 inh 3, RBBP9 inhibitor 1 and EP2 modulator -11.
Screening COc1ccc(C2(C(=O)NC(C)c3nc(-c4ccncc4)n[nH]3)CCCCC2)cc1 (configuration not stated) returned PGE2 EP2 inh 14 and EP2 modulator 1.
For COc1cc2[nH]c(=O)c(C(=O)NCCCc3ccccc3)c(O)c2cc1OC the results were PGE2 EP2 inh 16 and EP2 modulator 2.
Screening COc1ccc(S(=O)(=O)N2CCSC2)cc1C returned ABCG2 inh -1, PGE2 EP2 inh 8, RBBP9 inhibitor 0, ABCB1 inh 0 and EP2 modulator 6.
`CC(=O)Nc1ccc2c(c1)C(=O)c1ccccc1C2=O` gave ABCG2 inh 49, PGE2 EP2 inh 3, RBBP9 inhibitor -7, ABCB1 inh 1 and EP2 modulator -6.
O=C(O)c1ccc(-c2ccco2)n1Cc1ccccc1 was read as ABCG2 inh 2, PGE2 EP2 inh 18, RBBP9 inhibitor -6, ABCB1 inh 0 and EP2 modulator 6.
COn1c(-c2ccccc2)nc2c1CCc1c-2no[n+]1[O-] was read as ABCG2 inh 74, PGE2 EP2 inh 10, RBBP9 inhibitor -7, ABCB1 inh -1, EP2 modulator -17, ABCB1 confirm -1, ABCG2 single pt 28, IgMXP3 autofluor 0.61 and CCRF autofluor -3.
For CCN1C(=O)/C(=C/c2ccc(N3CCCC3)cc2)NC1=S the results were ABCG2 inh 79, PGE2 EP2 inh 7, RBBP9 inhibitor -5, ABCB1 inh 23, EP2 modulator -22, ABCB1 confirm 19, ABCG2 single pt 7, IgMXP3 autofluor 20* and CCRF autofluor 44*.
CCOC(=O)C1=C(O)/C(=C/c2ccc(OCC(=O)O)c(OC)c2)SC1=Nc1ccc(OCC)cc1 was read as ABCG2 inh 16, PGE2 EP2 inh 20, RBBP9 inhibitor -4, ABCB1 inh 50*, EP2 modulator 3, ABCB1 confirm -1, ABCG2 single pt 5, IgMXP3 autofluor -1.8 and CCRF autofluor -3.4.
N#Cc1ccc(-c2ccc(OCC(=O)NCCc3ccccc3)cc2)cc1 was read as ABCG2 inh 82*, PGE2 EP2 inh 6, RBBP9 inhibitor -5, ABCB1 inh 0, EP2 modulator 2, ABCB1 confirm 0, ABCG2 single pt 32, IgMXP3 autofluor 2.8 and CCRF autofluor 31*.
COc1cc(-c2nc3cnccn3c2NCCc2ccccc2)ccc1O was read as PGE2 EP2 inh 7 and EP2 modulator -51.
`O=C(NCC1OCCc2ccccc21)c1ccc(NC(=O)c2ccc(Cl)cc2Cl)cc1` (configuration not stated) gave ABCG2 inh 111*, PGE2 EP2 inh 6, RBBP9 inhibitor -10, ABCB1 inh 95*, EP2 modulator 7, ABCB1 confirm 6, ABCG2 single pt 43, IgMXP3 autofluor 1.7 and CCRF autofluor -1.3.
